In ChEMBL document CHEMBL1124188, “Soft drugs. 7. Soft beta-blockers for systemic and ophthalmic use” (J Med Chem, 1988):

Assays:
[1] = organism: Homo sapiens; test: In vitro hydrolytic rate constant determined in human blood; type: ADME
How it was run: (§1)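 Compounds were placed in human blood, and samples were withdrawn over time. Each sample was mixed at once with ice-cold acetonitrile and centrifuged. The supernatant was analysed by reverse-phase C18 HPLC with variable-wavelength UV detection. Disappearance was treated as pseudo-first-order. Values are the mean of at least four runs ± SE of the mean.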

[2] = (§2) Half life period determined in human blood; type: ADME, organism-based; how it was run: as §1
[3] = organism: Homo sapiens; test: as §2; type: ADME, organism-based; conditions: in vitro; how it was run: as §1

`CC(C)NCC(O)COc1ccc(CC(=O)OCC(=O)OC2CCCCC2)cc1` (centres undefined) showed a K [1] of 0.154 min⁻¹ and a half-life ([2]; human blood) of 4.5 min.

For `CC(C)NCC(O)COc1ccc(CC(=O)OCC23CC4CC(CC(C4)C2)C3)cc1` (centres undefined), the K [1] was 0.015 min⁻¹ and the half-life ([2]; human blood) was 46.2 min.

With `CC(C)NCC(O)COc1ccc(CC(=O)OC2CC3CCC2(C)C3(C)C)cc1` (centres undefined) the K [1] was 0.0009 min⁻¹ and the half-life ([2]; human blood) was 770 min.

Compound `CC(C)NCC(O)COc1ccc(CC(=O)OC2CC3CCC2C3)cc1` (stereo in doubt; 3e) has a K [1] of 35000 min⁻¹ and a T1/2 [3] of 19.8 min.

Work on `CC(C)NCC(O)COc1ccc(CC(=O)OC2CC3CCC2C3)cc1` (stereo in doubt; 3f) yielded a K [1] of 0.02 min⁻¹ and a half-life ([2]; human blood) of 34.6 min.

Work on `CC(C)NCC(O)COc1ccc(CC(=O)OCCC23CC4CC(CC(C4)C2)C3)cc1` (centres undefined) [ADAPROLOL] yielded a K [1] of 0.1 min⁻¹ and a half-life [2] of 6.9 min.

With `COC(=O)CCc1ccc(OCC(O)CNC(C)C)cc1` (centres undefined) [ESMOLOL] the K [1] was 0.0033 min⁻¹ and the T1/2 [3] was 210 min.
